Here are results for 30 compounds from ChEMBL document CHEMBL1177770, “A rapid synthesis of lavendustin-mimetic small molecules by click fragment assembly” (Bioorg Med Chem Lett, 2010).

Experiment [1] has as its system CCRF-CEM. Description: Growth inhibition of human CCRF-CEM cells at 10 uM after 2 days by MTT assay. Type of experiment: functional. The following applies: 48 h. (In general: Tetrazolium dyes change colour on reduction, which living cells bring about.)
For experiment [2], the system named is HCT-116. The experiment is described as follows: Growth inhibition of human HCT116 cells after 2 days by MTT assay. Format: functional. The following applies: HCT-116, 48 h. Summed up:
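HCT116 colorectal carcinoma cells from KCLB/ATCC were grown in RPMI 1640/DMEM with 10% heat-inactivated FBS at 37 °C and 5% CO₂. Cells were seeded at 5 × 10⁴ cells/ml and exposed in duplicate to a range of concentrations for two days. MTT dye was added for up to 4 h at 37 °C, formazan was solubilized overnight at room temperature, and A570 gave GI₅₀.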

The subject of experiment [3] is CCRF-CEM. The experiment is described as follows: Growth inhibition of human CCRF-CEM cells after 2 days by MTT assay. Type of experiment: functional. To be noted: 48 h.
Experiment [4] has as its system HCT-116. Description: Growth inhibition of human HCT116 cells at 10 uM after 2 days by MTT assay. Format: functional. The following applies: HCT-116, 48 h.
A further experiment has as its system HaCaT. Description: Cytotoxicity against human HaCaT cells.

The term inhibition denotes the drop in the measured response relative to a control, in per cent. The low end stands for a response near the control, the high end for a response far below the control. What is called GI50 is the concentration at which growth is held to half of that of the control. Read a low GI50 as more potent growth inhibition. As for `COc1cc(OC)cc(-c2cn(-c3ccc(O)c(C(=O)Nc4cccc(C(F)(F)F)c4)c3)nn2)c1`, the inhibition at 10 µM in the experiment with CCRF-CEM [1] was 73%; with HCT-116 [4], 62%. The values for the GI50 in the experiment with HCT-116 [2] and in the experiment with CCRF-CEM [3] were 4.37 µM and 6.41 µM, respectively.

With `COC(=O)c1cc(-n2cc(-c3ccc(OC)cc3)nn2)ccc1O`, the inhibition at 10 µM in the experiment on CCRF-CEM [1] was 16%; in the experiment with HCT-116 [4] it was 6%.

With `COC(=O)c1cc(-n2cc(-c3ccccc3OC)nn2)ccc1O`, the results for the inhibition at 10 µM with CCRF-CEM [1] and with HCT-116 [4] were 6% and 8%, respectively.

Regarding `COC(=O)c1cc(-n2cc(-c3cccc(O)c3)nn2)ccc1O`, the values for the inhibition at 10 µM in the experiment on CCRF-CEM [1] and with HCT-116 [4] were 5% and 6%, respectively.

On to `COc1ccc(OC)c(-c2cn(-c3ccc(O)c(C(=O)NCCc4ccc(F)cc4)c3)nn2)c1`, for which the inhibition at 10 µM in the experiment on CCRF-CEM [1] was 35%; in the experiment with HCT-116 [4], 44%. In addition, the GI50 in the experiment with HCT-116 [2] worked out at 13.6 µM; in the experiment on CCRF-CEM [3], 22.9 µM.

Consider `O=C(NCCc1ccc(F)cc1)c1cc(-n2cc(-c3cccc(O)c3)nn2)ccc1O`, for which the inhibition at 10 µM with CCRF-CEM [1] worked out at 35%. Also, the 50% growth inhibitory concentration (GI50) in the experiment with HCT-116 [2] was more than 100 µM; in the experiment with CCRF-CEM [3] it was 22.8 µM.

Consider `COc1ccc(-c2cn(-c3ccc(O)c(C(=O)NCCc4ccc(F)cc4)c3)nn2)cc1`, for which the values for the inhibition at 10 µM with CCRF-CEM [1] and with HCT-116 [4] were 21% and 62%, respectively. In addition, the GI50 with HCT-116 [2] is 12.5 µM; in the experiment on CCRF-CEM [3] it was more than 100 µM.

As to `COc1ccccc1-c1cn(-c2ccc(O)c(C(=O)NCCc3ccc(F)cc3)c2)nn1`, the inhibition at 10 µM with CCRF-CEM [1] turned out to be 11%; with HCT-116 [4], 23%.

Take `O=C(OCCCc1ccccc1)c1cc(-n2cc(-c3cccc(O)c3)nn2)ccc1O`: the inhibition at 10 µM in the experiment on CCRF-CEM [1] came to 9%; in the experiment on HCT-116 [4], 11%.

`COC(=O)c1cc(-n2cc(-c3cc(OC)cc(OC)c3)nn2)ccc1O`: the inhibition at 10 µM in the experiment on CCRF-CEM [1] and in the experiment on HCT-116 [4] was 3% in each case.

In the experiment on CCRF-CEM [1], `COc1ccc(OC)c(-c2cn(-c3ccc(O)c(C(=O)O)c3)nn2)c1` came in with an inhibition at 10 µM of 9%.

`COC(=O)c1cc(-n2cc(-c3cc(OC)ccc3OC)nn2)ccc1O`: the inhibition at 10 µM in the experiment on CCRF-CEM [1] was 3%; with HCT-116 [4], 6%.

Turning to `COC(=O)c1cc(-n2cc(-c3cc(O)ccc3O)nn2)ccc1O`, the values for the inhibition at 10 µM with CCRF-CEM [1] and with HCT-116 [4] were 52% and 15%, respectively. Further, the GI50 was more than 100 µM in the experiment with HCT-116 [2] and 13.9 µM in the experiment with CCRF-CEM [3].

For the compound `O=C(O)c1cc(-n2cc(-c3cccc(O)c3)nn2)ccc1O`, the inhibition at 10 µM with CCRF-CEM [1] turned out to be 3%; in the experiment with HCT-116 [4], 5%.

Turning to `COc1ccc(-c2cn(-c3ccc(O)c(C(=O)O)c3)nn2)cc1`, the inhibition at 10 µM worked out at 9% with CCRF-CEM [1] and 8% with HCT-116 [4].

In the case of `COc1ccccc1-c1cn(-c2ccc(O)c(C(=O)O)c2)nn1`, the inhibition at 10 µM with CCRF-CEM [1] is 9%; in the experiment on HCT-116 [4], 4%.

Turning to `O=C(NCCc1ccc(F)cc1)c1cc(-n2cc(-c3cc(O)ccc3O)nn2)ccc1O`, the inhibition at 10 µM is 15% with CCRF-CEM [1] and 18% in the experiment on HCT-116 [4].

On to `COc1ccc(-c2cn(-c3ccc(O)c(C(=O)Nc4cccc(C(F)(F)F)c4)c3)nn2)cc1`, for which the inhibition at 10 µM is 12% with CCRF-CEM [1] and 9% with HCT-116 [4].

In the case of `COc1ccc(OC)c(-c2cn(-c3ccc(O)c(C(=O)OCCCc4ccccc4)c3)nn2)c1`, the values for the inhibition at 10 µM with CCRF-CEM [1] and in the experiment with HCT-116 [4] were 5% and 13%, respectively.

As for `O=C(OCCCc1ccccc1)c1cc(-n2cc(-c3cc(O)ccc3O)nn2)ccc1O`, the inhibition at 10 µM stood at 81% in the experiment on CCRF-CEM [1] and 39% with HCT-116 [4]. In addition, the results for the GI50 with HCT-116 [2] and with CCRF-CEM [3] were 20.4 µM and 0.93 µM, respectively.

As for `COc1cc(OC)cc(-c2cn(-c3ccc(O)c(C(=O)NCCc4ccc(F)cc4)c3)nn2)c1`, the inhibition at 10 µM worked out at 35% with CCRF-CEM [1] and 43% in the experiment with HCT-116 [4]. Moreover, the concentration for 50% growth inhibition (GI50) with HCT-116 [2] is 16.1 µM; in the experiment on CCRF-CEM [3], more than 100 µM.

Consider `COc1ccc(OC)c(-c2cn(-c3ccc(O)c(C(=O)Nc4cccc(C(F)(F)F)c4)c3)nn2)c1`, for which the inhibition at 10 µM in the experiment on CCRF-CEM [1] turned out to be 15%; with HCT-116 [4], 46%. For the same compound, the GI50 with HCT-116 [2] is 12.9 µM; in the experiment with CCRF-CEM [3], more than 100 µM.

Consider `O=C(Nc1cccc(C(F)(F)F)c1)c1cc(-n2cc(-c3cccc(O)c3)nn2)ccc1O`, for which the inhibition at 10 µM in the experiment with CCRF-CEM [1] stood at 13%; in the experiment on HCT-116 [4] it was 25%.

As to `COc1ccc(-c2cn(-c3ccc(O)c(C(=O)OCCCc4ccccc4)c3)nn2)cc1`, the inhibition at 10 µM was 5% in the experiment with CCRF-CEM [1] and 12% in the experiment with HCT-116 [4].

As for `COc1ccccc1-c1cn(-c2ccc(O)c(C(=O)OCCCc3ccccc3)c2)nn1`, the inhibition at 10 µM with CCRF-CEM [1] was found to be 4%; in the experiment on HCT-116 [4], 7%.

For the compound `COc1cc(OC)cc(-c2cn(-c3ccc(O)c(C(=O)OCCCc4ccccc4)c3)nn2)c1`, the results for the inhibition at 10 µM in the experiment with CCRF-CEM [1] and with HCT-116 [4] were 8% and 19%, respectively.

On to `COc1cc(OC)cc(-c2cn(-c3ccc(O)c(C(=O)O)c3)nn2)c1`, for which the inhibition at 10 µM amounted to 9% with CCRF-CEM [1] and 2% in the experiment on HCT-116 [4].

For the compound `COc1ccccc1-c1cn(-c2ccc(O)c(C(=O)Nc3cccc(C(F)(F)F)c3)c2)nn1`, the inhibition at 10 µM with CCRF-CEM [1] worked out at 65%; with HCT-116 [4], 61%. Besides, the figures for the GI50 with HCT-116 [2] and in the experiment with CCRF-CEM [3] were 7.92 µM and 10.5 µM, respectively.

As to `COc1cccc2c1C(=O)c1c(O)c3c(c(O)c1C2=O)C[C@@](O)(C(=O)CO)C[C@@H]3O[C@H]1C[C@H](N)[C@H](O)[C@H](C)O1` [DOXORUBICIN], the GI50 with HCT-116 [2] was 0.4 µM; in the experiment with CCRF-CEM [3] it was 0.02 µM.

By IC50 is commonly meant the concentration needed to halve the response being measured. Read a low IC50 as greater potency in that assay. In the experiment with HaCaT, `O=C(O)c1cc(NCc2cc(O)ccc2O)ccc1O` [LAVENDUSTIN C] gave an IC50 of more than 100 µM.
